Drawing on ChEMBL document CHEMBL5712091, “Role of the GLUT1 Glucose Transporter in Postnatal CNS Angiogenesis and Blood-Brain Barrier Integrity” (Circ Res, 2020), this text covers inhibition for 2 compounds.

Assay [1] deals with BEND3. As to the kind of experiment: Inhibition of GLUT in mouse BEND3 cells assessed as decrease in cell migration at 20 micromol/L. Type of assay: cell-based. The note with it: dose 20.0 µmol/L.
Assay [2] concerns BEND3. Briefly: Inhibition of GLUT in mouse BEND3 cells assessed as decrease in cell proliferation at 20 micromol/L. The format is cell-based. To be noted: dose 20.0 µmol/L.
For assay [3], the system named is BEND3. As to the kind of experiment: Inhibition of GLUT in mouse BEND3 cells assessed as decrease of [14C]-3-O-methylglucose transport at 20 micromol/L after 2 hrs by glucose transport assay. Type of assay: cell-based. To be noted: dose 20.0 µmol/L. A digest of the protocol:
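bEND3 cells were treated with inhibitor or DMSO vehicle for 24 hrs, then held in serum-free DMEM for 2 hrs at 37°C with inhibitor or vehicle and washed. Uptake ran 30 min in DPBS with 20 mM 3-O-methylglucose plus 1 µCi/ml 14C-3MG, still with inhibitor. It was stopped with ice-cold 50 mM glucose in PBS, cells lysed in 0.1 N NaOH, and counted by LSC; triplicate.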

The target in assay [4] is T1, Solute carrier family 2, facilitated glucose transporter member 1 (Homo sapiens) (UniProt P11166).
T1 sequence (whole entry): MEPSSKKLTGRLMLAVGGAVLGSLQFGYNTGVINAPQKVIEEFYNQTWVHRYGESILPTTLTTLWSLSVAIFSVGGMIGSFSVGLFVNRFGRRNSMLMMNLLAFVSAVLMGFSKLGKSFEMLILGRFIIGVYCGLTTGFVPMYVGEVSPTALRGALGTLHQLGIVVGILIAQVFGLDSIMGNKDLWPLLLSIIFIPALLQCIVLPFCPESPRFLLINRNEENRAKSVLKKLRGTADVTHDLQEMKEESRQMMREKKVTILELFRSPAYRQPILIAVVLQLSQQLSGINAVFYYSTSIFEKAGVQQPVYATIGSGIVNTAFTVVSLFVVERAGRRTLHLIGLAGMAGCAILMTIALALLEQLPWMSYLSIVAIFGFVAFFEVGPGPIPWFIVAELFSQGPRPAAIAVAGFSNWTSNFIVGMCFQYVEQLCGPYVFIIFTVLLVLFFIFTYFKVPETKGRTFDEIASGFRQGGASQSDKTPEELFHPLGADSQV
As to the kind of experiment: Inhibition of GLUT1 in HUVEC assessed as sprouting angiogenesis at 40 nmol/L in presence of mitomycin C. The format is cell-based. A digest of the protocol:
(§1)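 Spheroids of 1000 ECs per 25 µl hanging drop formed overnight in 20% methylcellulose/EGM2, then embedded in 5 mg/ml fibrinogen gel in EGM2 with or without inhibitor and/or 1 µg/ml mitomycin C. Same medium overlaid on gel. Fixed with 4% PFA after 24 hrs and photographed.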

Assay [5] deals with T2, Solute carrier family 2, facilitated glucose transporter member 1 (Mus musculus) (UniProt P17809).
T2 sequence (whole entry): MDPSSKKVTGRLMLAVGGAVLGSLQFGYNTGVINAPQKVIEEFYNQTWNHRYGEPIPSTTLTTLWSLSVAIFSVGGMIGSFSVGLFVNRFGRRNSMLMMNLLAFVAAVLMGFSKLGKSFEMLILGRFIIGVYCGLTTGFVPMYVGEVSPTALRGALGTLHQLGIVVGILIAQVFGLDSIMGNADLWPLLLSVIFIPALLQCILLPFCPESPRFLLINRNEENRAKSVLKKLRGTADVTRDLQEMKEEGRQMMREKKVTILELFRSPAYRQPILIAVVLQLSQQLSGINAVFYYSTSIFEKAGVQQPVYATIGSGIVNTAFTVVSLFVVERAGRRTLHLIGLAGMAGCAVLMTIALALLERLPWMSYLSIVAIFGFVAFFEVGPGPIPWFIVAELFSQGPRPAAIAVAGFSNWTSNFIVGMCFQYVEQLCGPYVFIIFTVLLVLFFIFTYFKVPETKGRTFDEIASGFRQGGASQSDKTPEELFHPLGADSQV
Briefly: Inhibition of GLUT1 in mouse primary endothelial cells assessed as decrease in glucose transport. The format is cell-based. To be noted: Endothelial cell.

Assay [6] addresses T2, Solute carrier family 2, facilitated glucose transporter member 1 (Mus musculus). As to the kind of experiment: Inhibition of GLUT1 in mouse primary endothelial cells assessed as decrease in glycolysis. Type of assay: cell-based. The note with it: Endothelial cell. Put shortly:
(§2)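 Glycolytic flux read as 3H2O release: cells kept 2 hrs in culture medium containing D-[5-3H]-glucose at 0.4 µCi/ml final. Supernatant sealed in glass vials, 3H2O captured over 48 h at 37°C on water-soaked paper in hanging wells, then counted by scintillation. Inhibitor exposure 24 hrs from the day after seeding.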

The target is the same in assay [7]. Briefly: Inhibition of GLUT1 in mouse BEND3 cells assessed as reduced phosphorylation of mTORC1 at 20 nmol/L by Western blot analysis. Type of assay: cell-based.
The target is the same in assay [8]. Briefly: Inhibition of GLUT1 in mouse BEND3 cells assessed as activation of AMPK at 20 nmol/L by Western blot analysis. Type of assay: cell-based. Put shortly: (§3)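 bEND3 lysed in Laemmli buffer, denatured 5 min at 95°C, and 15 µg protein run on 4-20% gels and transferred to PVDF. Probed overnight in 5% milk/TBST with antibodies to phospho-AMPKα (Thr172), AMPKα, p53 and p21, with β-actin.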
Background: A western blot detects proteins with antibodies after separation by electrophoresis.

Assay [9] has the same target. As to the kind of experiment: Inhibition of GLUT1 in mouse BEND3 cells assessed as decrease in cell proliferation at 20 nmol/L. The format is cell-based. Put shortly:
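Proliferation measured after 24 hrs of inhibitor as [6-3H]-thymidine incorporation: 2 hrs with 1 µCi/ml final in culture medium, ethanol fixation 15 min at 4°C, 10% TCA precipitation, 0.1 N NaOH lysis, and scintillation counting.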

In assay [10] the target is T1, Solute carrier family 2, facilitated glucose transporter member 1 (Homo sapiens). As to the kind of experiment: Inhibition of GLUT1 in HUVEC assessed as decrease in sprouting angiogenesis at 40 nmol/L. The format is cell-based. Put shortly:
as §1

Assay [11] deals with T2, Solute carrier family 2, facilitated glucose transporter member 1 (Mus musculus). Briefly: Inhibition of GLUT1 in mouse BEND3 cells assessed as reduction in glycolytic metabolite at 20 nmol/L. Type of assay: cell-based.
Assay [12] shares this target. Briefly: Inhibition of GLUT1 in mouse BEND3 cells assessed as increase in AMP/ATP ratio at 20 nmol/L. Type of assay: cell-based.
The target is the same in assay [13]. Briefly: Inhibition of GLUT1 in mouse BEND3 cells assessed as slight decrease in cell migration at 20 nmol/L by scratch wound assay. Type of assay: cell-based. Put shortly: (§4)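 Confluent monolayers, pre-treated 24 hrs with inhibitor or 1 µg/ml mitomycin C where indicated, scratched with a pipette tip and imaged (T0). Then incubated in EGM2 and fixed with 4% PFA when control closure was near complete. Gap areas measured; closure % = (1 − Tx gap/T0 gap) × 100.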

The target is the same in assay [14]. As to the kind of experiment: Inhibition of GLUT1 in mouse BEND3 cells assessed as reduced phosphorylation of S6K1 at 20 nmol/L by Western blot analysis. Type of assay: cell-based.
In assay [15] the target is T1, Solute carrier family 2, facilitated glucose transporter member 1 (Homo sapiens). As to the kind of experiment: Inhibition of GLUT1 in human retinal microvascular endothelial cells assessed as decrease in sprouting angiogenesis. Type of assay: cell-based. To be noted: Endothelial cell. A digest of the protocol:
as §1

The target of assay [16] is T2, Solute carrier family 2, facilitated glucose transporter member 1 (Mus musculus). Briefly: Inhibition of GLUT1 in mouse BEND3 cells assessed as decrease in glycolysis at 20 nmol/L relative to cytochalasin B. Type of assay: cell-based. The note with it: time 2.0 hrs. Put shortly: as §2
Assay [17] shares this target. Briefly: Inhibition of GLUT1 in mouse BEND3 cells assessed as complete inhibition of [14C]-3-O-methylglucose transport at 20 nmol/L after 2 hrs by glucose transport assay. Type of assay: cell-based. A digest of the protocol: (§5)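 Cells pre-held 2 hrs at 37°C in serum-free DMEM with inhibitor or DMSO vehicle, DPBS-washed, then given 20 mM 3-O-methylglucose carrying 1 µCi/ml [14C]-3MG in DPBS plus inhibitor for 30 min uptake. Stopped and washed with ice-cold 50 mM glucose in PBS, lysed in 0.1 N NaOH, counted by liquid scintillation. Triplicate measurements.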

Assay [18] has the same target. As to the kind of experiment: Inhibition of GLUT1 in mouse BEND3 cells assessed as reduced phosphorylation of RPS6 at 20 nmol/L by Western blot analysis. Type of assay: cell-based.
The target in assay [19] is T1, Solute carrier family 2, facilitated glucose transporter member 1 (Homo sapiens). Briefly: Inhibition of GLUT1 in HUVEC assessed as decrease in glycolysis. Type of assay: cell-based. Put shortly:
as §2

Assay [20] shares this target. As to the kind of experiment: Inhibition of GLUT1 in human brain microvascular endothelial cells assessed as decrease in glycolysis at 20 nmol/L. The note with it: Endothelial cell. A digest of the protocol: as §2
Assay [21] has the same target. Briefly: Inhibition of GLUT1 in human brain microvascular endothelial cells assessed as decrease in sprouting angiogenesis. To be noted: Endothelial cell, dose 20.0 nmol/L. A digest of the protocol:
as §1

The target in assay [22] is T2, Solute carrier family 2, facilitated glucose transporter member 1 (Mus musculus). As to the kind of experiment: Inhibition of GLUT1 in mouse BEND3 cells assessed as cell migration at 20 nmol/L by scratch wound assay in presence of mitomycin C. The format is cell-based. Put shortly: as §4
Assay [23] has the same target. Briefly: Inhibition of GLUT1 in mouse BEND3 cells assessed as increase in p53/p21 ratio at 20 nmol/L by Western blot analysis. Type of assay: cell-based. Put shortly:
as §3

Assay [24] has the same target. Briefly: Inhibition of GLUT1 in mouse BEND3 cells assessed as decrease in [14C]-3-O-methylglucose transport after 2 hrs by glucose transport assay. The format is cell-based. A digest of the protocol: as §5
Assay [25] concerns the target T1, Solute carrier family 2, facilitated glucose transporter member 1 (Homo sapiens). As to the kind of experiment: Inhibition of GLUT1 in human retinal microvascular endothelial cells assessed as decrease in glycolysis at 20 nmol/L. The format is cell-based. To be noted: Endothelial cell, time 2.0 hrs. Put shortly:
as §2

For assay [26] the target is unchanged. As to the kind of experiment: Inhibition of GLUT1 in HUVEC assessed as decrease in glucose transport. Type of assay: cell-based. A digest of the protocol: as §5

Structures are written as SMILES. Active and inactive are the calls of the source. The calls are words filed in the database; no cut-off is given here.

What is called inhibition is the drop in the measured response relative to a control, in per cent. Consider `C=C1[C@@H](C)[C@H]2[C@H](Cc3ccccc3)NC(=O)[C@]23OC(=O)/C=C/[C@H](O)CCC[C@@H](C)C/C=C/[C@H]3[C@@H]1O`, for which the inhibition entry in the assay with BEND3 [1], in the assay with BEND3 [2] and in the assay with BEND3 [3] was “Active” each time.

Turning to `Cc1c(NC(=O)c2cc(C(N)=O)nc3cc(F)ccc23)c(C(F)(F)F)nn1Cc1ccc(C#N)cc1`, the inhibition result in [4] and in [22] was “inactive” each time. Besides, the inhibition result in assay [5], in assay [6], in assay [7], in assay [8], in assay [10] and in assay [11] was “Active” each time. Also, the inhibition entry in assay [12], in assay [13], in assay [14], in [15], in [16] and in assay [17] was “Active” throughout. Further, the inhibition entry in assay [18], in assay [19], in assay [20], in assay [21], in assay [23] and in [24] was “Active” in each case. In addition, the inhibition result in assay [25] and in assay [26] was “Active” in each case. Also, in assay [9], the inhibition is 40%.
